In ChEMBL document CHEMBL1124155, “Synthesis and dopamine agonist and antagonist effects of (R)-(-)- and (S)-(+)-11-hydroxy-N-n-propylnoraporphine” (J Med Chem, 1988):
pKi: −log10 of the molar value.

Assays:
[1] = tested on: Rattus norvegicus; assay: Effect (3 mg/kg) on motor arousal induced by apomorphine; type: functional
How it was run: (§1)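 Rats received test enantiomer ip immediately before apomorphine (0.3 mg/kg). They were then placed in a microcomputer-controlled electronic activity monitor for 1 h. Read-out was activity counts per hour, mean ± SEM, N = 6. Comparison was against a saline + apomorphine control by Student's t test.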

[2] = tested on: Rattus norvegicus; assay: Stereotyped behavior in rat induced by Aporphines after ip administration at 0 mg/kg dose; type: functional; conditions: route intraperitoneal
How it was run: (§2)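 Aporphine given ip to rats (doses 0.3–3.0 mg/kg; saline as 0). Stereotyped behavior rated every 10 min for 1 h. Mean stereotypy score, maximum 18.0, ± SEM, N = 6. Student's t test, p < 0.05.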

[3] = tested on: Rattus norvegicus; assay: Stereotyped behavior in rat induced by Aporphines after ip administration at 3.0 mg/kg dose; type: functional; conditions: route intraperitoneal; how it was run: as §2
[4] = tested on: Rattus norvegicus; assay: Stereotyped behavior in rat induced by Aporphines after ip administration at 0.3 mg/kg dose; type: functional; conditions: route intraperitoneal; how it was run: as §2
[5] = tested on: Rattus norvegicus; assay: Effect (3 mg/kg) on motor arousal induced by apomorphine (0.3 mg/kg) expressed as percent control; type: functional; how it was run: as §1
[6] = tested on: Rattus norvegicus; assay: Stereotyped behavior in rat induced by Aporphines after ip administration at 1.0 mg/kg dose; type: functional; conditions: route intraperitoneal; how it was run: as §2
[7] = target: Dopamine receptor; assay: Binding affinity against dopamine agonist sites from rat brain corpus striatal preparations using [3H]ADTN
[8] = target: D(2) dopamine receptor (Rattus norvegicus, UniProt P61169); assay: Binding affinity against Dopamine receptor D2 from rat brain corpus striatal preparations using [3H]spiperone
D(2) dopamine receptor, sequence (P61169 whole entry): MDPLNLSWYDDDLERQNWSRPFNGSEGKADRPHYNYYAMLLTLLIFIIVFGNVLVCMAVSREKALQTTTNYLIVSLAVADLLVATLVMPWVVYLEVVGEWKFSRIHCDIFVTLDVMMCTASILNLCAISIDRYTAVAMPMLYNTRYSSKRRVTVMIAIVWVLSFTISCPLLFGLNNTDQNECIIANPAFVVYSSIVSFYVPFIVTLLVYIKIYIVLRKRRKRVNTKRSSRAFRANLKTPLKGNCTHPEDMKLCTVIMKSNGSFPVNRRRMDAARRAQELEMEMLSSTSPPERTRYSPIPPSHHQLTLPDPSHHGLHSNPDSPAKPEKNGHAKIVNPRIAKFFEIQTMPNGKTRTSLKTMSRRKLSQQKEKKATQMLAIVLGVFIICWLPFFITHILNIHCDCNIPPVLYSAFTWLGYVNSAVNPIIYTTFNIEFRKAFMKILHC

[9] = target: D(1A) dopamine receptor (Rattus norvegicus, UniProt P18901); assay: Binding affinity against Dopamine receptor D1 from rat brain corpus striatal preparations using [3H]SCH-23390
D(1A) dopamine receptor, sequence (P18901 whole entry): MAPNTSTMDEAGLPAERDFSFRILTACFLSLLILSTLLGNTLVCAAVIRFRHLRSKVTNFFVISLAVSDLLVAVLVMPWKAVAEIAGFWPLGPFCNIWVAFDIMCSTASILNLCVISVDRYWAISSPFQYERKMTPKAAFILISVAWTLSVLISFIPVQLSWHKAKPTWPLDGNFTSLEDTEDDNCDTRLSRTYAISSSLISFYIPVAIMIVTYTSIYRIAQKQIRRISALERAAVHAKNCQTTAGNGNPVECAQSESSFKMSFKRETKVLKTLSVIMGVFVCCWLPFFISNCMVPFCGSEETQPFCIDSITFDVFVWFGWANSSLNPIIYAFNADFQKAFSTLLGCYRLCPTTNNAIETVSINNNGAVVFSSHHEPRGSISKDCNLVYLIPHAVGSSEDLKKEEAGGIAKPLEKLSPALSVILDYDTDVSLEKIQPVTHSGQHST

[10] = tested on: Rattus norvegicus; assay: Effect (10 mg/kg) on motor arousal induced by apomorphine (0.3 mg/kg) expressed as percent control; type: functional; how it was run: as §1
[11] = tested on: Rattus norvegicus; assay: Effect (1 mg/kg) on motor arousal induced by apomorphine (0.3 mg/kg); type: functional; how it was run: as §1
[12] = tested on: Rattus norvegicus; assay: Effect (1 mg/kg) on motor arousal induced by apomorphine (0.3 mg/kg) expressed as percent control; type: functional; how it was run: as §1
[13] = tested on: Rattus norvegicus; assay: Effect (3 mg/kg) on motor arousal induced by apomorphine (0.3 mg/kg); type: functional; how it was run: as §1
[14] = tested on: Rattus norvegicus; assay: Effect on motor arousal induced by apomorphine (0.3 mg/kg) expressed as percent control; type: functional; how it was run: as §1
[15] = tested on: Rattus norvegicus; assay: Effect (0.3 mg/kg) on motor arousal induced by apomorphine; type: functional; how it was run: as §1

Row | SMILES | Activity [1] | Activity [2] | Activity [3] | Activity [4] | Control [5] [%] | Activity [6] | Ki [7] [nM] | pKi [8] | pKi [9] | Control [10] [%] | Activity [11] | Control [12] [%] | Activity [13] | Control [14] [%] | Activity [15]
1 | CCCN1CCc2cccc3c2[C@H]1Cc1cccc(O)c1-3 | 764 | 0.8 | 13.8 | 5.7 | 151 | 9.5 | – | – | – | – | – | – | – | – | –
2 | CCCN1CCc2cccc3c2[C@H]1Cc1ccccc1-3 | – | – | – | – | – | – | 1.1 | 8.62 | 6.47 | – | – | – | – | – | –
3 | CCCN1CCc2cccc3c2[C@@H]1Cc1cccc(O)c1-3 | – | 0.8 | 1.3 | 0.6 | 43 | 1.7 | – | – | – | 21 | 410 | 81 | 218 | – | –
4 | CN1CCc2cccc3c2[C@H]1Cc1ccc(O)c(O)c1-3 [APOMORPHINE] | – | 0.8 | 17.5 | 9.7 | – | 12.7 | – | – | – | – | – | – | – | 100 | 505
5 | CCCN1CCc2cccc3c2[C@@H]1Cc1ccccc1-3 | – | – | – | – | – | – | 278 | 6.94 | 5.87 | – | – | – | – | – | –
